Results as given in ChEMBL document CHEMBL1799919, “Design, synthesis, biological evaluation, and structure-activity relationships of substituted phenyl 4-(2-oxoimidazolidin-1-yl)benzenesulfonates as new tubulin inhibitors mimicking combretastatin A-4” (J Med Chem, 2011).
Calls of active or inactive are those of the source. The calls are words filed in the database; no cut-off is given here.

Tests used:
CHO-VV 3-2 = assay: Antiproliferative activity against colchicine- and vinblastine-resistant CHO-VV 3-2 cells after 48 hrs by sulforhodamine B assay; conditions: Cricetulus griseus, CHO-VV 3-2, 48 h
M21 [1] = assay: Cell cycle arrest in human M21 cells assessed as accumulation at G0/G1 phase at 5 times IC50 after 24 hrs using propidium iodide staining by flow cytometric analysis (reference value: 61%); assay type: functional
CCRF-CEM = assay: Antiproliferative activity against human CEM cells after 48 hrs by sulforhodamine B assay; assay type: functional, cell-based
CHO-TAX 5-6 [2] = assay: Resistant ratio of IC50 for paclitaxel-resistant CHO-TAX 5-6 cells to IC50 for CHO cells; assay type: functional, Cricetulus griseus
Outline: (§1)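 Ratio of the IC50 in the resistant line (CEM-VLB, CHO-TAX 5-6 or CHO-VV 3-2) to the IC50 in its parental line (CEM or CHO).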

M21 [3] = assay: Disruption of cytoskeleton microtubule structure of human M21 cells at 5 times IC50 after 16 hrs by indirect immunofluorescence assay; assay type: functional, cell-based
Outline: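 Fixed in 3.7% formaldehyde, permeabilized with saponin, and stained with anti-β-tubulin (TUB 2.1), Alexa-488 secondary and DAPI. Microtubule structure scored by fluorescence microscopy.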

[4] = Antiproliferative activity against mouse P388D1 cells after 48 hrs by sulforhodamine B assay; assay type: functional, cell-based; conditions: P388D1, 48 h
HT-1080 [5] = assay: Antivasculogenic activity against human HT1080 cells xenografted in chicken chorioallantoic membrane assessed as inhibition of tumor growth at 3 ug per egg, iv measured on day 14 by CAM assay; assay type: functional
K562 = assay: Antiproliferative activity against human K562 cells after 48 hrs by sulforhodamine B assay; assay type: functional, cell-based; conditions: K562, 48 h
DU-145 = assay: Antiproliferative activity against human DU145 cells after 48 hrs by sulforhodamine B assay; assay type: functional, cell-based; conditions: DU-145, 48 h
M21 [6] = assay: Cell cycle arrest in human M21 cells assessed as accumulation at G2/M phase at 5 times IC50 after 24 hrs using propidium iodide staining by flow cytometric analysis (reference value: 9%); assay type: functional
M21 [7] = assay: Antiproliferative activity against human M21 cells after 48 hrs by sulforhodamine B assay; assay type: functional, cell-based; conditions: M21, 48 h
HT-29 = assay: Antiproliferative activity against human HT-29 cells after 48 hrs by sulforhodamine B assay; assay type: functional, cell-based; conditions: HT-29, 48 h
MDA-MB-231 [8] = assay: Displacement of N,N'-ethylenebis(iodoacetamide) from colchicine-binding site of beta-tubulin in human MDA-MB-231 cells at 1000 times IC50 preincubated for after 2 hrs before N,N'-ethylenebis(iodoacetamide) addition measured after 1.5 hrs by chemiluminescence assay; assay type: cell-based
Outline: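 EBI (100 μM final) added for 1.5 h at 37 °C; controls received 0.5% DMSO. Lysates (20 μg protein) run on 10% SDS-PAGE and blotted with anti-β-tubulin (TUB 2.1). β-tubulin–EBI adduct band detected by ECL.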

SK-OV-3 = assay: Antiproliferative activity against human SKOV3 cells after 48 hrs by sulforhodamine B assay; assay type: functional, cell-based; conditions: SK-OV-3, 48 h
L1210 = assay: Antiproliferative activity against mouse L1210 cells after 48 hrs by sulforhodamine B assay; assay type: functional, cell-based; conditions: L1210, 48 h
HT-1080 [9] = assay: Antiproliferative activity against human HT1080 cells after 48 hrs by sulforhodamine B assay; assay type: functional, cell-based; conditions: HT-1080, 48 h
CHO = assay: Antiproliferative activity against CHO cells after 48 hrs by sulforhodamine B assay; assay type: functional, cell-based; conditions: Cricetulus griseus
M21 [10] = assay: Cell cycle arrest in human M21 cells assessed as accumulation at S phase at 5 times IC50 after 24 hrs using propidium iodide staining by flow cytometric analysis (reference value: 30%); assay type: functional
CEM-VLB = assay: Resistant ratio of IC50 for multidrug-resistant human CEM-VLB cells to IC50 for human CEM cells; assay type: functional
Outline: as §1

[11] = Antiproliferative activity against multidrug-resistant human CEM/VLB cells after 48 hrs by sulforhodamine B assay; assay type: functional
CHO-TAX 5-6 [12] = assay: Antiproliferative activity against paclitaxel-resistant CHO-TAX 5-6 cells after 48 hrs by sulforhodamine B assay; assay type: functional, cell-based; conditions: Cricetulus griseus, CHO-TAX 5-6, 48 h
[13] = Toxicity against fertilized chicken embryo assessed as mortality at 3 ug per egg, iv by CAM assay; assay type: organism-based, Gallus gallus; conditions: in vivo, read-out: Activity
Outline: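 Fertilized chicken eggs incubated 10 days with automatic turning, then static. HT-1080 cells (3.5 × 10^5 cells/egg) grafted onto exposed CAM. On day 11, drug in DMSO diluted into cremophor/ethanol/PBS (6.25/6.25/87.5 v/v) excipient, DMSO below 0.5%, 100 μL injected iv into 10-12 eggs. Eggs incubated to day 17, dead embryos counted. Untreated eggs used for normalization. Two independent experiments, at least 10 eggs each.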

MDA-MB-231 [14] = assay: Antiproliferative activity against human MDA-MB-231 cells after 48 hrs by sulforhodamine B assay; assay type: functional, cell-based; conditions: MDA-MB-231, 48 h
[15] = Antiproliferative activity against mouse B16F0 cells after 48 hrs by sulforhodamine B assay; assay type: functional, cell-based; conditions: B16F0, 48 h
MCF7 = assay: Antiproliferative activity against human MCF7 cells after 48 hrs by sulforhodamine B assay; assay type: functional, cell-based; conditions: MCF7, 48 h

| Compound | IC50 (CHO-VV 3-2) | Activity (M21 [1]) | IC50 (CCRF-CEM) | Ratio IC50 (CHO-TAX 5-6 [2]) | Activity (M21 [3]) | IC50 [4] | Activity (HT-1080 [5]) | IC50 (K562) | IC50 (DU-145) | Activity (M21 [6]) | IC50 (M21 [7]) | IC50 (HT-29) | inhibition (MDA-MB-231 [8]) | IC50 (SK-OV-3) | IC50 (L1210) | IC50 (HT-1080 [9]) | IC50 (CHO) | Activity (M21 [10]) | Ratio IC50 (CEM-VLB) | IC50 [11] | also measured |
| --- | --- | --- | --- | --- | --- | --- | --- | --- | --- | --- | --- | --- | --- | --- | --- | --- | --- | --- | --- | --- | --- |
| O=C1NCCN1c1ccc(S(=O)(=O)Oc2ccc(F)cc2)cc1 | 260 nM | 51% | 200 nM | 0.37 | Active | 240 nM | inactive | 180 nM | 550 nM | 28% | 89 nM | 120 nM | Active | 210 nM | 140 nM | 190 nM | 230 nM | 21% | 1.4 | 270 nM | IC50 (CHO-TAX 5-6 [12]): 86 nM; mortality [13]: 29%; IC50 (MDA-MB-231 [14]): 360 nM; IC50 [15]: 250 nM; IC50 (MCF7): 170 nM |
| CCOc1cccc(OS(=O)(=O)c2ccc(N3CCNC3=O)cc2)c1 | 39 nM | 2% | 20 nM | 0.38 | Active | 20 nM | Active | 18 nM | 72 nM | 78% | 12 nM | 18 nM | Active | 42 nM | 19 nM | 34 nM | 32 nM | 20% | 1.6 | 32 nM | IC50 (CHO-TAX 5-6 [12]): 12 nM; mortality [13]: 13%; IC50 (MDA-MB-231 [14]): 55 nM; IC50 [15]: 65 nM; IC50 (MCF7): 19 nM |
| COc1cc(OC)cc(OS(=O)(=O)c2ccc(N3CCNC3=O)cc2)c1 | 15 nM | 1% | 7.1 nM | 0.71 | Active | 7.8 nM | 56% | 7.5 nM | 25 nM | 75% | 4.3 nM | 8 nM | Active | 6.8 nM | 6.4 nM | 8.2 nM | 7.3 nM | 24% | 1.3 | 9.2 nM | IC50 (CHO-TAX 5-6 [12]): 5.2 nM; mortality [13]: 10%; IC50 (MDA-MB-231 [14]): 14 nM; IC50 [15]: 25 nM; IC50 (MCF7): 10 nM |
| O=C1NCCN1c1ccc(S(=O)(=O)Oc2cc(Cl)cc(Cl)c2)cc1 | 20 nM | 1% | 16 nM | 0.36 | Active | 7.4 nM | inactive | 7.2 nM | 66 nM | 79% | 8.2 nM | 10 nM | Active | 16 nM | 9.6 nM | 18 nM | 17 nM | 20% | 1.2 | 19 nM | IC50 (CHO-TAX 5-6 [12]): 6.1 nM; mortality [13]: 29%; IC50 (MDA-MB-231 [14]): 26 nM; IC50 [15]: 41 nM; IC50 (MCF7): 18 nM |
| O=C1NCCN1c1ccc(S(=O)(=O)Oc2cccc(I)c2)cc1 | 20 nM | 2% | 17 nM | 0.52 | Active | 18 nM | Active | 14 nM | 57 nM | 77% | 10 nM | 11 nM | Active | 23 nM | 19 nM | 19 nM | 17 nM | 21% | 1.1 | 18 nM | IC50 (CHO-TAX 5-6 [12]): 8.9 nM; mortality [13]: 43%; IC50 (MDA-MB-231 [14]): 48 nM; IC50 [15]: 30 nM; IC50 (MCF7): 18 nM |
